Source: PubChem BioAssay (several laboratories)
PTEN del growth: PTEN-deleted cell growth suppression | HCT116 PTEN-null viability, CellTiter-Glo, 60 h; hits give low values | viability, % at 10 µM | 1.2% of 140,000 active;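 active means viability at or below a set limit, 4 SD under the median of all tested compounds, cut at about 3.7% in these data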;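 further: PTEN knockout HCT116 line with beta catenin targeted HCT116 as companion control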
bCat KO growth: beta-catenin-lacking colon tumor cell growth suppression. HCT116 beta-catenin knockout viability, CellTiter-Glo, 60 h; hits give low values. 1.5% of 140,000 active. viability, % at 10 µM. AID 818;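 active means viability at or under a set limit, the compound median less 4 SD, cut at about 6% in these data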;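 further: 0% = Hyamine 1622 control at 20 µM and 100% = untreated cell control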
Lmaj promast: reduces viability of Leishmania major promastigotes; resazurin fluorescence viability; inhibition, % at 10 µM; 9% of 200,000 active; AID 1063; in the data active means inhibition above about 50%;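 further: promastigotes grown with compound for 44 hours at 28 °C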
PMI activator: phosphomannose isomerase (human) activation; P34949; purified human PMI, coupled resazurin fluorescence, 20 min; hits give high values; 1 = vehicle control, 0 substrate-free wells; activation factor at 20 µM; 0.005% of 190,000 active; AID 1214;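 active means activation factor of 2 or more at 20 µM, relative to plate controls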
Target sequence (P34949 whole entry, looked up): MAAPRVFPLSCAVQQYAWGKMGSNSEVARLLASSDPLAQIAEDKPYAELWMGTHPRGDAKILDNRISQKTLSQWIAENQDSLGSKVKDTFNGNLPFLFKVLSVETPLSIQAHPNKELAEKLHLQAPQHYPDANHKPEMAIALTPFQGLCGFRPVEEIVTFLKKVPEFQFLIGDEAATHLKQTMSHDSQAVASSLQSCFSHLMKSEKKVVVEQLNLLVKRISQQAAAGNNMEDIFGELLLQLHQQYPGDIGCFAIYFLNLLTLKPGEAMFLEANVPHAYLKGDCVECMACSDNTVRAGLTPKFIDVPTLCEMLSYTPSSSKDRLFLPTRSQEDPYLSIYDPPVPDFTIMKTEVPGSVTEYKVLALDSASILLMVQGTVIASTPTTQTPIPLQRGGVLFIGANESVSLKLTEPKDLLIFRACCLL
PMI act satM6P: increases human PMI activity with near-saturating mannose 6-phosphate | P34949 | coupled PMI enzyme assay, resazurin fluorescence, 20 min; hits give high values; 1 = untreated enzyme, 0 = substrate-free blank | activation factor at 20 µM | 0.34% of 190,000 active | AID 1216;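 active means activation factor of 2 or more at 20 µM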
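assay system = human phosphomannose isomerase with PGI, G6PDH, diaphorase coupling enzymes | quantity = 15 ng/mL PMI | incubation = enzyme reaction with compound 20 min at room temperature | medium = HEPES pH 7.4 buffer with MgCl2 and Tween-20 | compound dosing = one concentration, 20 µM, in 1% DMSO | measured by = Diaphorase-driven resazurin-to-resorufin fluorescence, excitation 544, emission 590 nm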
Active calls of the source: *; · = not tested or not shown. Shown are actives, neighbours in structure and some others; about 9.6% of the full set was active somewhere.

SMILES	PTEN del growth	bCat KO growth	Lmaj promast	PMI activator	PMI act satM6P
Cn1nnc2c(sc3nc(N4CCOCC4)c4c(c32)CCCC4)c1=O	96	90	6	0.9	0.9
O=C(Cc1sc(Nc2ccccc2)nc1-c1ccccc1)NCc1ccccc1	75	73	22	0.8	0.9
COc1ccc(N/N=C(/N=Nc2nc(C)cc(=O)[nH]2)c2ccccc2)cc1	8	13	100*	1.8	2.3*
CCN1CCS/C1=C/C=C/C1=[N+](CC)CCS1	12	10	100*	1	0.9
COc1ccc(OC)c(S(=O)(=O)N2CCC(C(=O)Nc3cccc(C)c3)CC2)c1	77	64	100*	1	1
Cc1ccc(S(=O)(=O)N2Cc3ccccc3CC2C(=O)Nn2cnnc2)cc1 (configuration not stated)	95	103	1	0.9	0.9
COCCOc1cc(Nc2nnc(C(F)(F)F)s2)c(Cl)cc1Cl	85	69	63*	1	1
CCn1c(=O)c([N+](=O)[O-])c(NCC(O)c2ccccc2)c2ccccc21 (configuration not stated)	101	95	100*	0.9	0.9
CC(C(=O)NCc1cccs1)N1C(=O)c2ccccc2C1=O (configuration not stated)	95	98	-6	1	1
CCCCCOc1ccc(CSC(=N)N)cc1[N+](=O)[O-]	1.3*	1.9*	100*	0.9	0.9
CN(Cc1ccccc1)c1nc2c(c(=O)n(C)c(=O)n2C)n1CCSc1ncccn1	100	104	-2	0.9	0.9
Cc1cccc(NC(=S)N/N=C/c2c[nH]c3ccccc23)c1	15	14	29	1	1
CC1(C)CC(=O)C2=C(C1)N1C(=C(C#N)C2c2ccccc2Cl)N=C(N)c2ccccc21 (configuration not stated)	24	38	33	0.9	0.9
COc1cc(C(=O)OCc2ccc(C)cc2)cc(NC(=O)c2cccs2)c1OC	88	87	55*	0.9	0.9
Cc1nn(C)c(C)c1CN(Cc1nc(CCC(C)C)no1)C(C)C	·	·	0	0.9	0.9
Cc1cccc(NC(=S)NC2CCCCCC2)c1C	52	56	82*	0.9	1
CC(C)c1nc(N2CCN(C(=O)c3ccccc3)CC2)c(C#N)c2c1COC(C)(C)C2	57	68	74*	0.9	0.9
CC(C)(O)C(O)COc1c2ccoc2cc2oc(=O)ccc12 (configuration not stated)	·	·	-5	1	0.9
C=CCn1c(SCC(=O)c2[nH]c(C)c(C(=O)OCC)c2C)nc2scc(-c3ccc(OC)c(OC)c3)c2c1=O	0.8*	1.0*	-2	1	0.9
O=C(NC(=S)N1CCN(c2ccc(Cl)cc2[N+](=O)[O-])CC1)c1ccco1	82	80	-10	0.8	0.9
Cc1ccc(S(=O)(=O)N2c3ccccc3-c3c(ssc3=S)C2(C)C)cc1	66	72	99*	0.8	0.9
O=C(Nc1ccc(Cc2ccc(NC(=O)C3CC3)c(O)c2)cc1O)C1CC1	94	83	52*	0.9	0.9
O=C(N/N=C\C=C\c1ccco1)c1cc(-c2ccc3ccccc3c2)n[nH]1	3.6*	7	13	0.9	1
N#Cc1ccc(C(=O)OCC(=O)Nc2ccc(N3CCOCC3)cc2)cc1	·	·	-8	1.2	1
CCC(CO)NCc1cc(OC)c(OCC(=O)NCCc2ccccc2)cc1Br (configuration not stated)	99	95	97*	1.1	1
SMILES	PTEN del growth	bCat KO growth	Lmaj promast	PMI activator	PMI act satM6P
Cc1ccc(S(=O)(=O)NCc2ccc(C(=O)NCc3cccnc3)cc2)cc1	·	·	9	1	1
O=C(CCCCCNC(=O)c1ccccc1)N/N=C/c1ccc(O)cc1O	95	91	-5	1	1.2
COCc1cc(=O)[nH]c(Nc2nc(C)c3cc(OC)ccc3n2)n1	93	88	31	1	1
Cc1cc(C)cc(NC(=O)c2ccc3nc[nH]c3c2)c1	75	88	86*	1.1	1
O=[N+]([O-])c1ccc(Sc2nnnn2-c2ccccc2)nc1	·	·	82*	1.1	1.1
CC1(C)CC(=O)C2=C(C1)N=C1c3ccccc3C(=O)C1C2c1ccc(Cl)cc1 (configuration not stated)	21	31	94*	1	1.1
CC1CCCCN1C(=O)CSc1nc2cc3c(cc2c(=O)n1Cc1ccc2c(c1)OCO2)OCO3 (configuration not stated)	75	70	54*	0.8	0.9
CCOC(=O)c1nc(NCc2ccccc2C)c2ccccc2n1	·	·	65*	1	1
CC1CN(S(=O)(=O)c2ccc(NC(=O)c3cc(-c4ccccc4O)n[nH]3)cc2)CC(C)O1 (configuration not stated)	8	17	100*	0.9	0.9
CCOC(=O)c1sc(Nc2nc(C)cc(OC)n2)nc1C	·	·	56*	1	1
Cc1noc(C)c1S(=O)(=O)N1CCCC(C(=O)N2CCN(C3CCCCC3)CC2)C1 (configuration not stated)	75	73	93*	0.9	1
O=C(c1ccc(F)cc1)N1CCCCC(S(=O)(=O)c2ccccc2)C1=O (configuration not stated)	90	84	-2	1.1	0.9
Cc1cccc(/N=C/c2c(O)n(Cc3ccc4c(c3)OCO4)c(=O)c3ccccc23)n1	·	·	10	1	0.9
CCC(Oc1cc(Cl)ccc1Cl)C(=O)NN1C(=O)C2C3CCC(C3=C(C)C)C2C1=O (configuration not stated)	59	70	98*	0.8	0.8
CC(C)(C)OC(=O)N1CCOCCOCCN(C(=O)OC(C)(C)C)CCOCC1	94	88	-2	1	1.1
Clc1cc(Br)ccc1OCCCn1ccnc1	89	81	97*	1.1	1
COc1ccc(-c2csc(N(CCCN(C)C)C(=O)c3cccs3)n2)cc1	62	51	92*	0.9	0.9
COC(=O)c1ccc(NC(=S)NC2CCCCC2)cc1	51	60	87*	0.8	0.9
CC1(C)COC(c2coc3ccccc3c2=O)OC1	98	92	45	1	0.9
Cc1cc2c(N)cccc2nn1	101	97	-4	0.9	1.3
N#Cc1cc([N+](=O)[O-])cnc1Nc1ccccc1	99	101	18	1	1
CCCCNC(=O)Oc1cccc(N2CCCC2=O)c1	105	93	43	1	1
C(=C\c1ccccc1)/C=N/Nc1nc2ccccc2[nH]1	17	18	37	1	1.2
CCc1cc2c(=O)[nH]c(N3CCCC3)nc2s1	87	91	-6	0.9	0.9
COc1ccc2cc(CN(Cc3ccco3)C(c3nnnn3C3CCCCC3)C(C)C)c(=O)[nH]c2c1 (configuration not stated)	31	34	98*	0.9	1
O=C(CNCc1ccc(Cl)cc1)Nc1ccc2c(c1)OCCO2	·	·	-11	1	1
CCc1cc2c(=O)n(CC)c(SC(C)C(=O)Nc3c(C)n(C)n(-c4ccccc4)c3=O)nc2s1 (configuration not stated)	89	87	-1	1	1
CCCNC(=O)c1ccccc1NC(=O)CN(c1ccccc1OCC)S(C)(=O)=O	107	104	-4	1	1
